From ChEMBL document CHEMBL1146074, “Design and synthesis of 1-indol-1-yl-propan-2-ones as inhibitors of human cytosolic phospholipase A2alpha” (J Med Chem, 2006)
Active and inactive are the calls of the source. The calls are words filed in the database; no cut-off is given here.

Experiments:
[1] = target: T1, Cytosolic phospholipase A2 (Homo sapiens, UniProt P47712); assay: Inhibition of human isolated cPLA2-alpha by vesicle assay
T1 sequence (P47712 whole entry): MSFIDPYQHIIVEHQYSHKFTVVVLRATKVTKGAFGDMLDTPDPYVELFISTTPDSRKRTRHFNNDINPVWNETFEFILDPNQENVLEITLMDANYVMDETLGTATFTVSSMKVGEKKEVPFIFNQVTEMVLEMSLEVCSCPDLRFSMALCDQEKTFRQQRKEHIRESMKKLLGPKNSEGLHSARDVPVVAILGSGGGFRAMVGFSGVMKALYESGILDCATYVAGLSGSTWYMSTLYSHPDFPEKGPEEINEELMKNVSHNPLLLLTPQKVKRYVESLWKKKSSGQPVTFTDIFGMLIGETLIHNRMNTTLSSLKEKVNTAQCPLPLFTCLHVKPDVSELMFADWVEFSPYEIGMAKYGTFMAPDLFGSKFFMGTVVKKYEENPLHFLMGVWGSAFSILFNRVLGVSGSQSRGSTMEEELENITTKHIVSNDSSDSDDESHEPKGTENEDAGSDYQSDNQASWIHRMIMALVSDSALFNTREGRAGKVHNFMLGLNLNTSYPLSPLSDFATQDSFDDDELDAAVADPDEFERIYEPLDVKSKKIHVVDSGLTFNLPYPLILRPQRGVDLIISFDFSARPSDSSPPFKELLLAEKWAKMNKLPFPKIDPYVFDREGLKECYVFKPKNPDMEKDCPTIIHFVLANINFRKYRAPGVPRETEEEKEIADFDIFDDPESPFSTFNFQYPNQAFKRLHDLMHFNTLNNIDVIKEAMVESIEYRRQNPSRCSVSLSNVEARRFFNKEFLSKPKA
Outline: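 Test compounds were at most 10 µM. Arachidonic acid formed was cleaned up by solid-phase extraction and quantified by reversed-phase HPLC with UV at 200 nm. IC50 values are means of at least two independent determinations.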

[2] = target: T1, Cytosolic phospholipase A2; assay: Inhibition of cPLA2-alpha activity assessed by TPA-induced arachidonic acid release in human platelet; assay type: functional
Outline: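 Intact human platelets stimulated with TPA (2 µM final) for 60 min, with the cyclooxygenase/12-lipoxygenase inhibitor ETYA added. Released arachidonic acid was quantified by RP18 HPLC with UV at 200 nm, using an internal standard. Parallel incubations without TPA were used to calculate specific hydrolysis. IC50 values are means of at least two independent determinations.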

[3] = target: T1, Cytosolic phospholipase A2; assay: Inhibition of cPLA2alpha activity assessed by A23187-induced arachidonic acid release in human platelet; assay type: functional
Outline: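 Intact human platelets stimulated with calcium ionophore A23187 (1 µM final) for 1 min, with ETYA added to block cyclooxygenase-1 and 12-lipoxygenase. Released arachidonic acid was measured by RP18 HPLC (acetonitrile/10 mM ammonium phosphate pH 7.4, 50:50) with UV at 200 nm, using an internal standard. IC50 values are means of at least two independent determinations.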

[4] = target: T2, Cytosolic phospholipase A2 (Homo sapiens) (UniProt P47712); assay: Inhibition of human isolated cPLA2-alpha by vesicle assay at 10 uM
T2 sequence (whole entry): T1 sequence (P47712 whole entry)

[5] = target: T2, Cytosolic phospholipase A2 (Homo sapiens); assay: Inhibition of cPLA2-alpha activity assessed by A23187-induced arachidonic acid release in human platelet at 10 uM; assay type: functional
Outline: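 Intact human platelets, with the dual cyclooxygenase/12-lipoxygenase inhibitor ETYA added, stimulated with calcium ionophore A23187 (1 µM final) for 1 min. Arachidonic acid released was measured by reversed-phase HPLC with UV at 200 nm, using 3-(4-decyloxyphenyl)propanoic acid as internal standard. Percent inhibition was read at 10 µM test compound. Cell lysis was checked by turbidimetry.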

Row | inhibition [4] | inhibition [5] | Structure (SMILES) | IC50 [1] | IC50 [2] | IC50 [3]
1 |  |  | CCCCCCCCCCOc1ccc(OCC(=O)Cn2cc(C(=O)OC)c3cc(C(=O)O)ccc32)cc1 | 4.3 nM | 0.9 nM | 570 nM
2 | inactive | inactive | CCCCCCCCc1ccc(OCC(=O)Cn2ccc3cc(Cl)ccc32)cc1 |  |  | 
3 |  |  | CCCCCCCCc1ccc(OCC(=O)Cn2cc(C#N)c3cc(C(=O)O)ccc32)cc1 | 15 nM | 11 nM | 370 nM
4 | inactive | inactive | CCCCCCCCc1ccc(OCC(=O)Cn2ccc3cc(C)ccc32)cc1 |  |  | 
5 |  |  | CCCCCCCCc1ccc(OCC(=O)Cn2cc(Cl)c3cc(C(=O)O)ccc32)cc1 | 110 nM | 120 nM | 1500 nM
6 | inactive |  | CCCCCCCCc1ccc(OCC(=O)Cn2c(C(=O)O)cc3ccccc32)cc1 |  |  | 8000 nM
7 |  |  | CCCCCCCCCCOc1ccc(OCC(=O)Cn2ccc3cc(C(=O)O)ccc32)cc1 | 20 nM | 7.8 nM | 210 nM
8 |  |  | CCCCCCCCc1ccc(OCC(=O)Cn2ccc3cc(C=O)ccc32)cc1 | 4300 nM |  | 4900 nM
9 | inactive | 43% | CCCCCCCCc1ccc(OCC(=O)Cn2ccc3ccccc32)cc1 |  |  | 
10 |  |  | CCCCCCCCc1ccc(OCC(=O)Cn2cc(C(=O)OC)c3cc(C(=O)O)ccc32)cc1 | 4.9 nM | 1.1 nM | 1400 nM
11 | 40% | 40% | CCCCCCCCc1ccc(OCC(=O)Cn2cc(C(=O)O)c3ccccc32)cc1 |  |  | 
12 |  |  | CCCCCCCCc1ccc(OCC(=O)Cn2cc(C=O)c3cc(C(=O)O)ccc32)cc1 | 16 nM | 9.7 nM | 380 nM
13 |  |  | CCCCCCCCc1ccc(OCC(=O)Cn2ccc3cc(C(N)=O)ccc32)cc1 | 120 nM |  | 770 nM
14 |  |  | CCCCCCCCc1ccc(OCC(=O)Cn2cc(C(C)=O)c3cc(C(=O)O)ccc32)cc1 | 16 nM | 6.4 nM | 1000 nM
15 |  |  | CCCCCCCCCCOc1ccc(OCC(=O)COc2ccc(C(=O)O)cc2)cc1 |  |  | 250 nM
16 |  |  | CCCCCCCCc1ccc(OCC(=O)Cn2cc(C(C)(C)C)c3cc(C(=O)O)ccc32)cc1 | 340 nM | 230 nM | 3300 nM
17 | inactive | 37% | CCCCCCCCc1ccc(OCC(=O)Cn2ccc3cc(OC)ccc32)cc1 |  |  | 
18 |  |  | CCCCCCCCc1ccc(OCC(=O)Cn2cc(C(=O)O)c3cc(C(=O)O)ccc32)cc1 | 890 nM | 560 nM | 6500 nM
19 | 36% | 40% | CCCCCCCCc1ccc(OCC(=O)Cn2ccc3cc(C(=O)OC)ccc32)cc1 |  |  | 
20 |  |  | CCCCCCCCc1ccc(OCC(=O)Cn2ccc3cc(C(=O)O)ccc32)cc1 |  | 18 nM | 410 nM
21 |  |  | CCCCCCCCc1ccc(OCC(=O)Cn2ccc3ccc(C(=O)O)cc32)cc1 | 1100 nM |  | 4700 nM

Row | Structure (SMILES) | inhibition [4] | inhibition [5] | IC50 [1] | IC50 [2] | IC50 [3]
22 | CCCCCCCCc1ccc(OCC(=O)Cn2ccc3cc(C#N)ccc32)cc1 | 25% | 46% |  |  | 
23 | CCCCCCCCc1ccc(OCC(=O)Cn2ccc3c(C(=O)O)cccc32)cc1 | 40% | 40% |  |  | 
